# Measured values: article PMC2764840 (Nature immunology, 2009)
# Legend:
# [1] = tested on: AND TCRtg DP thymocytes (AND.Rag1^−/−H-2^d); assay: CD69 upregulation assay, AND thymocytes; assay type: cell-based, mouse; settings: I-E^k-Ig dimers + anti-CD28, overnight
# Outline: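 Plates coated overnight at 4°C in PBS with 1 µg/well self-peptide-loaded I-E^k-Ig dimer (S2-cell-expressed, Protein A-purified; loaded 72 h at 37°C in 0.2 M citrate–PO₄ pH 5.0, then neutralized with 1 M pH 9.0) plus 10 µg/well anti-CD28. Thymocytes (1 × 10⁶/well) cultured overnight at 37°C in IMDM/10% FCS/2-ME; CD69 by flow cytometry. Two independent experiments.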
# AND TCRtg DP thymocytes = assay: Thymic reaggregate culture, positive selection of AND; assay type: cell-based, mouse; settings: ANV41.2 I-E^k cells, 96 hours
# Outline: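 DP thymocytes from newborn (3–14 d) AND.Rag1⁻/⁻H-2^d mice, CD8-bead purified (1 × 10⁶), were pelleted with 5 × 10⁵ untreated ANV41.2 I-E^k cells as standing drops on transwells. Peptide was added to the lower well in I-20 plus medium (Hb control 30 µM). Cultures ran 96 h at 37°C, then CD4/CD8 flow for %CD4SP. Mean ± s.e.m. of 5 experiments; Mann-Whitney.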
# [2] = tested on: AND TCRtg CD4^+ peripheral T cells; assay: Co-agonist assay; assay type: cell-based, mouse; settings: I-E^k-Ig dimers
# Outline: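 I-E^k-Ig dimers co-loaded with MCC and test or Hb control peptide at ratios of 1:10 to 1:1,000 (pH 5.0 citrate–PO₄, 37°C, 72 h), coated at 1 µg/well in triplicate. One to 2 × 10⁶ purified splenic AND CD4⁺ T cells (H-2^b) were added per well and cultured three days. ³H-TdR was pulsed for the final 18–24 h. Values are mean ± s.d. of triplicates.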
# [3] = tested on: AND TCRtg CD4^+ T cells in B6.K.Rag1^−/− mice; assay: Homeostatic proliferation assay; assay type: in vivo, mouse; settings: 0.5 mg i.p. on days -1 and +1; CFSE, flow cytometry
# Outline: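 Splenic AND CD4⁺ T cells were labeled with 5 µM CFSE, and 10⁶ cells/mouse were given retro-orbitally on day 0 to B6.K.Rag1⁻/⁻ recipients. Recipients received peptide i.p. (0.5 mg; also 0.1 mg) or Hb₆₄₋₇₆ control on days −1 and +1. After four days, inguinal and axillary nodes were pooled and CD4, Vα11 and CFSE analyzed by flow cytometry; totals counted. n = 8 mice/group over five experiments; Mann-Whitney.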
sequence,measurement,setting,value
GKKVITAFNEGLK [Hb],CD69 upregulation (in words),[1],did not upregulate CD69
same,positive selection of AND CD4SP cells (in words),AND TCRtg DP thymocytes,did not positively select AND TCRtg T cells in thymic reaggregate culture
same,stimulation of AND T cells (in words),[2]; MCC:peptide 1:20,stimulatory
same,stimulation of AND T cells (in words),"[2]; MCC:peptide 1:1,000",non-stimulatory
same,homeostatic proliferation of AND TCRtg T cells (in words),[3],proliferation of the AND TCRtg T cells
